Assays:
Mus musculus [1] = assay: Compound was evaluated for anticonvulsant activity by maximal electroshock assay(MES) in mice after po administration; 68-149; format: functional
Summary of the method: (§1)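 Male Hilltop ICR-derived mice (19-30 g), groups of 8-10, given compound or aqueous vehicle orally. The transcorneal 60-Hz shock (50 mA, 0.2 s) followed a 30 min pretreatment and a wire-hang neurological check (10 s). ED50 and 95% confidence limits were obtained from quantal data by the Litchfield-Wilcoxon method.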

Mus musculus [2] = assay: Anticonvulsant activity in mouse maximal electroshock assay following i.p. administration.; format: functional; conditions: ip
Summary of the method: (§2)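 Male Hilltop ICR-derived mice (19-30 g), groups of 8-10, dosed ip with compound or aqueous vehicle. After 15 min pretreatment, a transcorneal 60-Hz, 50 mA shock was given for 0.2 s. Just before the shock, each mouse was tested on a horizontal wire (10 s). Quantal data were analysed by Litchfield-Wilcoxon to give ED50 with 95% confidence limits.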

Mus musculus [3] = assay: Dose of compound causing a neurological deficit in 50% of mice after ip administration; format: functional
Summary of the method: (§3)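 Traction test in male Hilltop ICR-derived mice (19-30 g, groups of 8-10) just before electroshock, 15 min after ip or 30 min after oral dosing. Mice placed on a 16-gauge, 65-cm copper wire 40 cm above the table; deficit scored as failure to stay on for 10 s. ND50 with 95% limits by Litchfield-Wilcoxon.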

Mus musculus [4] = assay: Dose causing a neurological deficit in 50% of mice following p.o. administration.; format: functional; summary of the method: as §3
Mus musculus [5] = assay: Protective index defined as ND50 (p.o.) divided by MES ED50(op); format: functional
Summary of the method: (§4)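 Ratio of ND50 from the wire traction test to MES ED50, both measured by the same route (ip or oral) in the same animals. Quantal dose-response data for each were evaluated by Litchfield-Wilcoxon.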

Mus musculus [6] = assay: Protective index is defined as ND50 (i.p.) divided by MES ED50(i.p.); format: functional; summary of the method: as §4
Mus musculus [7] = assay: Compound was evaluated for anticonvulsant activity by maximal electroshock assay(MES) in mice after po administration; 33-62; format: functional; summary of the method: as §1
Mus musculus [8] = assay: Dose of compound causing a neurological deficit in 50% of mice after ip administration; 32-89; format: functional; summary of the method: as §3
[9] = Lethal dose was measured in mice after ip administration.; format: toxicity, organism-based; conditions: mouse, in vivo
Summary of the method: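 Male Simonsen ICR-derived mice (16-24 g), groups of three, given compound ip in increasing doses within a behavioral screen. Deaths counted on day 5, and LD50 estimated from 5-day survival. Quantal data analysed by the Litchfield-Wilcoxon method.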

Mus musculus [10] = assay: Compound was evaluated for anticonvulsant activity by maximal electroshock assay(MES) in mice after ip administration; 23-38; format: functional; summary of the method: as §2
Mus musculus [11] = assay: Dose of compound causing a neurological deficit in 50% of mice after ip administration; 70-93; format: functional; summary of the method: as §3
Mus musculus [12] = assay: Compound was evaluated for anticonvulsant activity by maximal electroshock assay(MES) in mice after ip administration; 37-68; format: functional; summary of the method: as §2
Mus musculus [13] = assay: Dose causing a neurological deficit in 50% of mice after ip administration.; format: functional; summary of the method: as §3
Mus musculus [14] = assay: Compound was evaluated for anticonvulsant activity by maximal electroshock assay(MES) in mice after ip administration; 9-26; format: functional; summary of the method: as §2
Mus musculus [15] = assay: Dose of compound causing a neurological deficit in 50% of mice after ip administration; 17-61; format: functional; summary of the method: as §3
Mus musculus [16] = assay: Compound was evaluated for anticonvulsant activity by maximal electroshock assay(MES) in mice after ip administration; 8-13; format: functional; summary of the method: as §2
Mus musculus [17] = assay: Dose of compound causing a neurological deficit in 50% of mice after ip administration; 16 to > 100; format: functional; summary of the method: as §3
Mus musculus [18] = assay: Dose of compound causing a neurological deficit in 50% of mice after ip administration; 79-125; format: functional; summary of the method: as §3
Rattus norvegicus [19] = assay: Compound was evaluated for anticonvulsant activity by maximal electroshock assay(MES) in rat after po administration; 34-83; format: functional
Summary of the method: (§5)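 Male Simonsen Sprague-Dawley-derived rats, 80-110 g, groups of 8-10, dosed with compound or aqueous vehicle; pretreatment 15 min after ip or 30 min after oral dosing. Transcorneal electroshock, 150 mA, 60 Hz, 0.2 s, given after the wire test. ED50 with 95% confidence limits from quantal data by Litchfield-Wilcoxon.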

Rattus norvegicus [20] = assay: Dose of compound causing a neurological deficit in 50% of rat after ip administration.; format: functional
Summary of the method: (§6)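 Rats (Simonsen Sprague-Dawley-derived, 80-110 g, groups of 8-10) placed on a suspended 16-gauge, 65-cm copper wire just before electroshock. Deficit scored as inability to remain for 8 s. Pretreatment was 15 min ip or 30 min oral. Quantal data analysed by Litchfield-Wilcoxon to give ND50 with 95% limits.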

Rattus norvegicus [21] = assay: Dose of compound causing a neurological deficit in 50% of rat after po administration.; format: functional; summary of the method: as §6
Mus musculus [22] = assay: Compound was evaluated for anticonvulsant activity by maximal electroshock assay(MES) in mice after ip administration; 14-23; format: functional; summary of the method: as §2
Rattus norvegicus [23] = assay: Compound was evaluated for anticonvulsant activity by maximal electroshock assay(MES) in rat after ip administration; 8-23; format: functional; summary of the method: as §5
Mus musculus [24] = assay: Compound was evaluated for anticonvulsant activity by maximal electroshock assay(MES) in mice after ip administration; 27-41; format: functional; summary of the method: as §2
Mus musculus [25] = assay: Dose of compound causing a neurological deficit in 50% of mice after ip administration; 34-82; format: functional; summary of the method: as §3
Mus musculus [26] = assay: Compound was evaluated for anticonvulsant activity by maximal electroshock assay(MES) in mice after ip administration; 14-24; format: functional; summary of the method: as §2
Mus musculus [27] = assay: compound was evaluated for anticonvulsant activity by maximal electroshock assay(MES) in mice after po administration.; format: functional
Summary of the method: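 Male Hilltop ICR-derived mice, 19-30 g, groups of 8-10, dosed orally with compound or aqueous vehicle. Transcorneal electroshock (50 mA, 60 Hz, 0.2 s) delivered 30 min after dosing, immediately after a wire-hang neurological test. ED50 with 95% confidence limits estimated from quantal data by Litchfield-Wilcoxon.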

Rattus norvegicus [28] = assay: Compound was evaluated for anticonvulsant activity by maximal electroshock assay(MES) in rat after po administration.; format: functional; summary of the method: as §5
Rattus norvegicus [29] = assay: Compound was evaluated for anticonvulsant activity by maximal electroshock assay(MES) in rat after ip administration.

**Q.** Which results are given for CCc1ccc2cc(C3(Cn4ccnc4)OCCO3)ccc2c1.Cl?
**A.** ED50 (Mus musculus [1]): 100 mg/kg; ED50 (Mus musculus [2]): 25 mg/kg; ND50 (Mus musculus [3]): >100 mg/kg; ND50 (Mus musculus [4]): >200 mg/kg; PI (Mus musculus [5]): >2; PI (Mus musculus [6]): >4

**Q.** Which ED50 (Mus musculus [7]) does the source give for CC1(C)COC(Cn2ccnc2)(c2ccc3ccccc3c2)OC1.Cl here?
**A.** 47 mg/kg

**Q.** What about the ND50 (Mus musculus [8]) of the same compound?
**A.** 52 mg/kg

**Q.** What about the ND50 (Mus musculus [4]) of the same compound?
**A.** >100 mg/kg

**Q.** And the LD50 [9]?
**A.** > 100 mg/kg

**Q.** And the PI (Mus musculus [5])?
**A.** >2.1

**Q.** What about the PI (Mus musculus [6]) of the same compound?
**A.** 2

**Q.** Which results are given for CC(C)c1ccc(C(=O)Cn2ccnc2)c2ccccc12.Cl?
**A.** ED50 (Mus musculus [10]): 28 mg/kg; ND50 (Mus musculus [11]): 81 mg/kg; PI (Mus musculus [6]): 2.9

**Q.** For Cl.O=C(Cn1ccnc1)c1ccc2cc(Cl)ccc2c1, which ED50 (Mus musculus [12]) is on record?
**A.** 51 mg/kg

**Q.** And the ND50 (Mus musculus [13])?
**A.** >100 mg/kg

**Q.** What about the PI (Mus musculus [6]) of the same compound?
**A.** >2

**Q.** With O=S(=O)(O)O.c1ccc(OC(Cn2ccnc2)c2ccc3ccccc3c2)cc1 (configuration not stated) as the compound, how does the ED50 (Mus musculus [14]) read?
**A.** 15 mg/kg

**Q.** And the ND50 (Mus musculus [15])?
**A.** 32 mg/kg

**Q.** What about the PI (Mus musculus [6]) of the same compound?
**A.** 2.1

**Q.** What does the source list for COC(CCn1ccnc1)c1ccc2ccccc2c1.O=S(=O)(O)O (configuration not stated)?
**A.** ED50 (Mus musculus [16]): 11 mg/kg; ND50 (Mus musculus [17]): >39 mg/kg; PI (Mus musculus [6]): 3.5

**Q.** With Cl.O=C(OC(Cn1ccnc1)c1ccc2ccccc2c1)c1ccccc1 (configuration not stated) as the compound, how does the ND50 (Mus musculus [18]) read?
**A.** 99 mg/kg

**Q.** And the ED50 (Rattus norvegicus [19])?
**A.** 53 mg/kg

**Q.** What about the ND50 (Rattus norvegicus [20]) of the same compound?
**A.** >100 mg/kg

**Q.** And the ND50 (Rattus norvegicus [21])?
**A.** >100 mg/kg

**Q.** And the PI (Mus musculus [6])?
**A.** 5.2

**Q.** What about the ED50 (Mus musculus [22]) of the same compound?
**A.** 19 mg/kg

**Q.** What about the ED50 (Rattus norvegicus [23]) of the same compound?
**A.** 14 mg/kg

**Q.** Which results are given for c1ccc2cc(C3(CCn4ccnc4)OCCO3)ccc2c1?
**A.** ND50 (Mus musculus [13]): >100 mg/kg; PI (Mus musculus [6]): >2.9; ED50 (Mus musculus [24]): 35 mg/kg

**Q.** With COC(Cn1ccnc1)c1cccc2ccccc12 (configuration not stated) as the compound, how does the ND50 (Mus musculus [25]) read?
**A.** 51 mg/kg

**Q.** And the ED50 (Mus musculus [26])?
**A.** 19 mg/kg

**Q.** What about the PI (Mus musculus [6]) of the same compound?
**A.** 2.7

**Q.** What does the source list for O=C1NC(=O)C(c2ccccc2)(c2ccccc2)N1 [PHENYTOIN]?
**A.** ED50 (Mus musculus [2]): 13 mg/kg; ND50 (Mus musculus [13]): >300 mg/kg; ND50 (Mus musculus [4]): >200 mg/kg; LD50 [9]: > 300 mg/kg; ED50 (Mus musculus [27]): 22 mg/kg; ED50 (Rattus norvegicus [28]): 85 mg/kg; ND50 (Rattus norvegicus [20]): >300 mg/kg; ND50 (Rattus norvegicus [21]): >300 mg/kg; PI (Mus musculus [6]): >23.1; ED50 (Rattus norvegicus [29]): 21 mg/kg
